Six molecules from ChEMBL document CHEMBL1124340, “Acyclic analogues of 3'-azido-3'-deoxythymidine as potential antiviral agents. Nucleoside synthesis by Michael addition” (J Med Chem, 1989) can be followed below.

The species entered for one data set is Homo sapiens. Nature of the data set: In vitro inhibitory activity against HIV-1 in human peripheral blood mononuclear cells at concentration 100 uM; Inactive. The class given is functional. In a few lines: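 Mitogen-stimulated PBM cells, three days old (10⁶ cells/mL), came from hepatitis- and HIV-1-seronegative donors. They were infected with HIV-1 strain LAV at about 100 TCID₅₀/mL. Compounds were added about 45 min post-infection and tested up to 100 μM. On day 5 the supernatant was clarified, virus pelleted, and reverse transcriptase activity measured. Cells came from three donors.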

Data set [1] has as its system Vero. In words: In vitro inhibitory activity against HSV-1 in vero cells in african green monkey at concentration 100 uM; Inactive. The class given is functional, cell-based. Conditions: Chlorocebus sabaeus.
The subject of data set [2] is Vero. In words: In vitro inhibitory activity against HSV-2 in vero cells in african green monkey at concentration 100 uM; Inactive. It counts as functional, cell-based. The conditions noted are these: Chlorocebus sabaeus.
A short description of data set [3]: Toxicity in Vero (African green monkey) cells at concentration 100 uM; compound found nontoxic. The conditions noted are these: chlorocebus aethiops, in vitro.
The test system of data set [4] is Vero. In words: In vitro inhibitory activity against HSV-1 in Vero (African green monkey) cells at concentration 100 uM; Inactive. The conditions noted are these: Chlorocebus sabaeus.
The subject of data set [5] is Vero. Nature of the data set: In vitro inhibitory activity against HSV-2 in Vero (African green monkey) cells at concentration 100 uM; Inactive. The conditions noted are these: Chlorocebus sabaeus.
In data set [6] the test system is Vero. In words: In vitro inhibitory activity against HSV-1 in vero cells of african green monkey at concentration 100 uM; Inactive. The class given is functional, cell-based. Conditions: Chlorocebus sabaeus.
For data set [7], the system named is Vero. Nature of the data set: In vitro inhibitory activity against HSV-2 in vero cells of african green monkey at concentration 100 uM; Inactive. The class given is functional, cell-based. Conditions: Chlorocebus sabaeus.
The nature of data set [8]: Toxicity in Vero (African green monkey) cells at concentration 100 uM; compound found nontoxic. Conditions: chlorocebus aethiops, in vitro. This is another data set of the same source.
Data set [9] deals with Vero. Nature of the data set: In vitro inhibitory activity against HSV-1 in vero cells in african green monkey at concentration 100 uM; IA is inactive. The class given is functional, cell-based. Conditions: Chlorocebus sabaeus.
For data set [10], the system named is Vero. In words: In vitro inhibitory activity against HSV-2 in vero cells of african green monkey at concentration 100 uM; IA is inactive. The class given is functional, cell-based. Conditions: Chlorocebus sabaeus.
Data set [11] is described as follows: Toxicity in Vero (African green monkey) cells at concentration 100 uM; compound was found nontoxic. Conditions: chlorocebus aethiops, in vitro.

Each structure is given as a SMILES string. Active and inactive are the calls of the source. The calls are words filed in the database; no cut-off is given here.

Turning to `Cc1cn(C(CCO)OCCO)c(=O)[nH]c1=O` (stereo not drawn), the outcome in the data set listed under Homo sapiens, with Vero [1], in the data set with Vero [2], in the data set on Vero [4] and in the data set with Vero [5] was inactive. For the same molecule, the Toxicity result in data set [3] was “Non-toxic”.

Regarding `Cc1cn(C(CCN=[N+]=[N-])OCCO)c(=O)[nH]c1=O` (stereo not drawn), the outcome in the data set filed under Homo sapiens, in the data set with Vero [1], in the data set with Vero [2], in the data set with Vero [4] and with Vero [5] was inactive. Further, the Toxicity result in [3] was “Non-toxic”.

For `COC(=O)CC(SCCO)n1cc(C)c(=O)[nH]c1=O` (stereo not drawn), the result with Vero [6] and with Vero [7] was inactive. Further, the Toxicity entry in data set [8] is recorded as “Non-toxic”.

Regarding `COC(=O)COC(CC(=O)OC)n1cc(C)c(=O)[nH]c1=O` (stereo not drawn), the outcome in the data set listed under Homo sapiens, in the data set on Vero [1], with Vero [2], in the data set with Vero [4] and with Vero [5] was inactive. In addition, in data set [3], the Toxicity entry is “Non-toxic”.

For `Cc1cn(C(CCO)SCCO)c(=O)[nH]c1=O` (stereo not drawn), the outcome in the data set listed under Homo sapiens was inactive. Moreover, the Activity entry with Vero [9] and in the data set with Vero [10] was “No activity” throughout. Besides, in [11], the Toxicity entry is recorded as “Non-toxic”.

In the case of `COC(=O)/C=C/n1cc(C)c(=O)[nH]c1=O`, the outcome in the data set on Vero [6] and in the data set on Vero [7] was inactive. Further, in data set [8], the Toxicity result is “Non-toxic”.
